Measurements reported in ChEMBL document CHEMBL5385868, “Bifunctional carbazole derivatives for simultaneous therapy and fluorescence imaging in prion disease murine cell models” (Eur J Med Chem, 2023).
Active and inactive are the calls of the source. The rule behind the calls is not given here.

What was measured:
[1] = Cytotoxicity against RML infected mouse ScGT1 cells assessed as reduction in cell viability at 0.1 uM measured after 5 days by MTT assay relative to control; format: toxicity, cell-based; settings: scgt1, 120 h, time 5 day
Summary of the method: (§1)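 MTT viability in RML-infected ScGT1 cells after 5 days exposure to 0.1, 1 or 10 µM compound, vehicle control. MTT 5 mg/mL in PBS for 3 h at 37 °C, 5% CO2; dissolved in DMSO/2-propanol (1:1), 30 min at room temperature, then plate read; triplicate.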

[2] = Anti-prion activity against RML infected mouse ScGT1 cell lysate assessed as PrPSc residual level at 10 uM measured after 5 days by Western blot analysis relative to control; format: functional; settings: time 5 day
Summary of the method: (§2)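 RML-infected ScGT1 cells, confluent, split 1:10 and seeded in triplicate; compound (DMSO stock diluted in water) added to medium two days after seeding at 0.1, 1 or 10 µM, vehicle control; 5 days treatment. Lysates (1 mg/mL) digested with 20 µg/mL PK, 1 h, 37 °C, stopped with PMSF, ultracentrifuged; pellets blotted with anti-PrP Fab D18. PrPSc remaining expressed relative to untreated lysates.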

[3] = system: ScGT1; test: (§3) Anti-prion activity against RML infected mouse ScGT1 cells assessed as inhibition of PrPSc formation measured after 5 days by Western blot analysis; format: functional; settings: dose 0.1-10 µM, time 5.0 day; summary of the method: as §2
[4] = as §3; format: functional; settings: dose 0.1-10 µM; time 5 day; summary of the method: as §2
[5] = Cytotoxicity against RML infected mouse ScGT1 cells assessed as reduction in cell viability at 10 uM measured after 5 days by MTT assay relative to control; format: toxicity, cell-based; settings: scgt1, 120 h, time 5 day; summary of the method: as §1
[6] = Anti-prion activity against RML infected mouse ScGT1 cell lysate assessed as PrPSc residual level at 1 uM measured after 5 days by Western blot analysis relative to control; format: functional; settings: time 5 day; summary of the method: as §2
[7] = Cytotoxicity against RML infected mouse ScGT1 cells assessed as reduction in cell viability at 1 uM measured after 5 days by MTT assay relative to control; format: toxicity, cell-based; settings: scgt1, 120 h, time 5 day; summary of the method: as §1
[8] = Anti-prion activity against RML infected mouse ScGT1 cell lysate assessed as PrPSc residual level at 0.1 uM measured after 5 days by Western blot analysis relative to control; format: functional; settings: time 5 day; summary of the method: as §2
[9] = system: N2a; test: Effect on N2a mouse cells assessed appearance of protein aggregates measured after 60 mins by fluorescence based confocal microscopy based analysis; format: functional, cell-based
Summary of the method: (§4)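 N2a cells on coverslips at semi-confluence for 24 h, fixed in 4% paraformaldehyde, permeabilised with 0.2% Triton X-100, denatured with 6 M GdnHCl for 10 min, blocked with 1% BSA, then stained with 0.025% compound for 60 min. Anti-PrP mAb W226 as counterstain, DAPI for nuclei; confocal imaging with FITC/TRITC filters.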

[10] = system: ScN2a; test: Anti-prion activity against 22L prion infected mouse ScN2a cells assessed as reduction in PrPSc level measured after 5 days by Western blot analysis; format: functional, cell-based; settings: 120 h
Summary of the method: (§5)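 22L-infected ScGT1 or ScN2a cells given compound in medium (vehicle ≤0.001% DMSO), triplicate. Lysates digested with 20 µg/mL PK for 1 h at 37 °C, stopped with PMSF, ultracentrifuged; PK-resistant PrP detected by Western blot with anti-PrP Fab D18 and HRP-conjugated secondary, ECL read-out.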

[11] = system: GT1; test: Anti-prion activity against mouse GT1 cells assessed as reduction in PrPSc level at 0.1 to 10 uM measured after 5 days by Western blot analysis; format: functional, cell-based; settings: dose 0.1-10 µM, time 5.0 day
[12] = target: Major prion protein (Mus musculus) (UniProt P04925); test: Inhibition of full length recombinant mouse PrP (89 to 231 residues) expressed in Escherichia coli BL21 (DE3) cells to PrPSc conversion assessed as lag time for protein aggregation at 4 uM measured after 72 hrs by spectramax fluorescence microplate reader analysis
[13] = target: Major prion protein (Mus musculus) (UniProt P04925); test: Inhibition of full length recombinant mouse PrP (89 to 231 residues) expressed in Escherichia coli BL21 (DE3) cells to PrPSc conversion assessed as lag time for protein aggregation at 20 uM measured after 72 hrs by spectramax fluorescence microplate reader analysis
[14] = target: Major prion protein (Mus musculus) (UniProt P04925); test: Inhibition of full length recombinant mouse PrP (89 to 231 residues) expressed in Escherichia coli BL21 (DE3) cells to PrPSc conversion assessed as lag time for protein aggregation at 40 uM measured after 72 hrs by spectramax fluorescence microplate reader analysis
[15] = Anti-prion activity against 22L prion infected mouse ScGT1 cells assessed as reduction in PrPSc level measured after 5 days by Western blot analysis; format: functional, cell-based; settings: ScGT1, 120 h; summary of the method: as §5
[16] = system: N2a; test: Effect on N2a mouse cells assessed appearance of protein clusters measured after 60 mins by fluorescence based confocal microscopy based analysis; format: functional, cell-based; summary of the method: as §4
[17] = target: Major prion protein (Mus musculus) (UniProt P04925); test: Inhibition of full length recombinant mouse PrP (89 to 231 residues) expressed in Escherichia coli BL21 (DE3) cells to PrPSc conversion assessed as vCJD prion amplification at 10 uM
[18] = target: Major prion protein (Mus musculus) (UniProt P04925); test: Inhibition of full length recombinant mouse PrP (89 to 231 residues) expressed in Escherichia coli BL21 (DE3) cells to PrPSc conversion assessed as RML amplification at 10 uM in presence of PMCA
[19] = target: Major prion protein (Mus musculus) (UniProt P04925); test: Inhibition of full length recombinant mouse PrP (89 to 231 residues) expressed in Escherichia coli BL21 (DE3) cells to PrPSc conversion assessed as vCJD prion amplification at 10 uM in presence of PMCA
Summary of the method: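 vCJD prions serially diluted 10^-5 to 10^-8 into 10% brain homogenate from Tg(MHu2M) mice expressing chimeric human-murine PrP, in conversion buffer with 0.05% digitonin. Substrate supplemented with PBS or 10 µM compound. PMCA: incubation at 37/40 °C with 40 s sonication pulses at 270–280 W.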

[20] = target: Major prion protein (Mus musculus) (UniProt P04925); test: Inhibition of full length recombinant mouse PrP (89 to 231 residues) expressed in Escherichia coli BL21 (DE3) cells to PrPSc conversion assessed as RML amplification at 10 uM
[21] = Anti-prion activity against RML infected mouse ScGT1 cells assessed as reduction in PrPSc level measured after 5 days by Western blot analysis; format: functional, cell-based; settings: ScGT1, 120 h; summary of the method: as §2
[22] = Anti-prion activity against RML infected mouse ScGT1 cell assessed as PrPSc clearance level measured after 5 days by Western blot analysis; format: functional, cell-based; settings: ScGT1, 120 h; summary of the method: as §2

Chain of Major prion protein (Mus musculus) (P04925 whole entry, the tested form may be a part): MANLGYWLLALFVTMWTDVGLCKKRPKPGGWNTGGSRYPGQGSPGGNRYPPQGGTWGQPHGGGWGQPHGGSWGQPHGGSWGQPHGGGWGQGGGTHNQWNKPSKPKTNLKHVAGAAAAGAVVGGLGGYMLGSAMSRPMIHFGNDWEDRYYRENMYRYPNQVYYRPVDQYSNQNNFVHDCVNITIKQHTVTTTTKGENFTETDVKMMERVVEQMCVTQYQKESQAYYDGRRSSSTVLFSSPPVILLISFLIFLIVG

O=C(CN1CCCC1)Nc1ccc2[nH]c3ccc(NC(=O)CN4CCCC4)cc3c2c1
Cell viability relative to control [1]: 118%
Activity [2]: 27%
Activity [3]: Dose-Dependent Effect
Activity [4]: 7.4 µM
Activity [5]: 71%
Activity [6]: 103%
Cell viability (% of control) [7]: 85%
Activity [8]: 148%

O=C(Cn1ccnc1)Nc1ccc2[nH]c3ccc(NC(=O)Cn4ccnc4)cc3c2c1
Cell viability relative to control [1]: 100%
Activity [2]: 74%
Activity [5]: 77%
Activity [6]: 98%
Cell viability (% of control) [7]: 89%
Activity [8]: 120%

CN(C)CC(=O)Nc1ccc2[nH]c3ccc(NC(=O)CN(C)C)cc3c2c1
Activity [9]: Active
EC50 [10]: 7.3 µM
Activity [11]: inactive
TIME [12]: 21.5 h
TIME [13]: 5 h
TIME [14]: 9.5 h
EC50 [15]: 33.5 µM
Activity [16]: inactive
Cell viability relative to control [1]: 111%
Activity [2]: 17%
inhibition [17]: inactive
inhibition [18]: Active
inhibition [19]: inactive
Activity [5]: 95%
Activity [6]: 47%
inhibition [20]: inactive
EC50 [21]: 1.35 µM
Cell viability (% of control) [7]: 99%
EC50 [22]: 6.6 µM
Activity [8]: 130%

CN1CCN(CC(=O)Nc2ccc3[nH]c4ccc(NC(=O)CN5CCN(C)CC5)cc4c3c2)CC1
Cell viability relative to control [1]: 99%
Activity [2]: 28%
Activity [5]: 47%
Activity [6]: 46%
Cell viability (% of control) [7]: 70%
Activity [8]: 85%

O=C(CN1CCN(c2ccccc2)CC1)Nc1ccc2[nH]c3ccc(NC(=O)CN4CCN(c5ccccc5)CC4)cc3c2c1
Cell viability relative to control [1]: 71%
Activity [2]: 134%
Activity [5]: 63%
Activity [6]: 136%
Cell viability (% of control) [7]: 73%
Activity [8]: 124%

O=C(CN1CCCCC1)Nc1ccc2[nH]c3ccc(NC(=O)CN4CCCCC4)cc3c2c1
Cell viability relative to control [1]: 81%
Activity [2]: 44%
Activity [5]: 69%
Activity [6]: 105%
Cell viability (% of control) [7]: 76%
Activity [8]: 109%

CC(C)N(CC(=O)Nc1ccc2[nH]c3ccc(NC(=O)CN(C(C)C)C(C)C)cc3c2c1)C(C)C
Cell viability relative to control [1]: 92%
Activity [2]: 24%
Activity [5]: 61%
Activity [6]: 39%
Cell viability (% of control) [7]: 75%
Activity [8]: 73%

O=C(CN1CCCC1)Nc1ccc2[nH]c3ccccc3c2c1
Cell viability relative to control [1]: 83%
Activity [2]: 26%
Activity [5]: 29%
Activity [6]: 75%
Cell viability (% of control) [7]: 72%
Activity [8]: 78%

CCN(CC)CC(=O)Nc1ccc2[nH]c3ccc(NC(=O)CN(CC)CC)cc3c2c1
Activity [11]: inactive
Cell viability relative to control [1]: 108%
Activity [2]: 31%
Activity [5]: 103%
Activity [6]: 57%
EC50 [21]: 2.25 µM
Cell viability (% of control) [7]: 99%
EC50 [22]: 8 µM
Activity [8]: 84%

O=C(CN1CCOCC1)Nc1ccc2[nH]c3ccc(NC(=O)CN4CCOCC4)cc3c2c1
Cell viability relative to control [1]: 101%
Activity [2]: 59%
Activity [5]: 84%
Activity [6]: 102%
Cell viability (% of control) [7]: 86%
Activity [8]: 96%

O=C(CN1CCCC1)Nc1ccc(Cc2ccc(NC(=O)CN3CCCC3)cc2)cc1
Activity [11]: inactive
Cell viability relative to control [1]: 85%
Activity [2]: 13%
Activity [4]: 7.8 µM
Activity [5]: 50%
Activity [6]: 103%
Cell viability (% of control) [7]: 69%
EC50 [22]: 2.5 µM
Activity [8]: 127%
